Experimental data: ChEMBL document CHEMBL1139455, “Three-dimensional quantitative structure-activity relationship modeling of cocaine binding by a novel human monoclonal antibody” (J Med Chem, 2004)

Experiments:
[1] = test system: Monoclonal antibody (mAb) 2E2; experiment: Binding affinity against human monoclonal antibody (mAb) 2E2 relative to cocaine by ELISA method.
Procedure, shortened: (§1)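 Competition ELISA with human mAb 2E2 (from SCID mouse ascites, partially purified by sodium sulfate precipitation and protein A chromatography). Detection with biotinylated goat anti-human IgG (γ-chain-specific). IC50 obtained by three-parameter logistic fit. RBA is the competitor IC50 divided by the cocaine IC50. Values are averages of three or more independent experiments, each done in duplicate.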

[2] = test system: Monoclonal antibody (mAb) 2E2; experiment: Relative binding affinity for human monoclonal antibody (mAb) 2E2
[3] = target: Monoclonal antibody (mAb) 2E2; experiment: Dissociation Constant for human monoclonal antibody 2E2 with [3H]cocaine
Procedure, shortened: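 Saturation binding of [3H]-cocaine to mAb 2E2. Bound ligand was separated by double-antibody precipitation, using goat anti-human Fc as the first antibody, and counted by liquid scintillation. Kd was fitted from counts per minute against total cocaine concentration to a binding isotherm. Points are averages of duplicates. Each experiment was run three times.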

[4] = target: Monoclonal antibody (mAb) 2E2; experiment: Binding affinity towards human monoclonal antibody 2E2 using [3H]cocaine
Procedure, shortened: (§2)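 Radioligand competition with 1 nM [3H]-cocaine diluted with 14 nM unlabeled cocaine and 0.4 nM mAb 2E2, against varying unlabeled competitor. Separation was by double-antibody precipitation (goat anti-human Fc) and read by scintillation counting. Duplicate data were fitted to a three-parameter logistic equation for IC50. RBA is the Ki of the compound divided by the Ki of cocaine. Three repeats were run.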

[5] = test system: Monoclonal antibody (mAb) 2E2; experiment: Binding affinity against human monoclonal antibody (mAb) 2E2 by ELISA; procedure, shortened: as §1
[6] = test system: Monoclonal antibody (mAb) 2E2; experiment: Relative binding affinity against human monoclonal antibody (mAb) 2E2 compared to cocaine
[7] = target: Monoclonal antibody (mAb) 2E2; experiment: Relative binding affinity against human monoclonal antibody 2E2 compared to [3H]cocaine; procedure, shortened: as §2

## COC(=O)[C@H]1C2CCC(C[C@@H]1OC(=O)c1ccccc1)N2 (stereo in doubt; 36)
[1]
  relative binding affinity (RBA): 1100

## COC(=O)[C@@H]1C2CCC(C[C@@H]1OC(=O)c1cccc(O)c1)N2C (some centres undefined)
[1]
  relative binding affinity (RBA): 8.4

## COC(=O)C1=CCC2CCC1N2C (centres undefined)
[1]
  relative binding affinity (RBA): 21000

## CN1C2CCC1[C@@H](C(N)=O)[C@@H](OC(=O)c1ccccc1)C2 (some centres undefined)
[1]
  relative binding affinity (RBA): 22

## CN1C2CC(OC(=O)[C@](O)(CO)c3ccccc3)CC1C1OC12 (some centres undefined)
[1]
  relative binding affinity (RBA): 59000

## CCCC[N+]1(C)C2CC(OC(=O)[C@H](CO)c3ccccc3)CC1C1OC12 (some centres undefined)
[1]
  relative binding affinity (RBA): 3700

## CN1C2CCC1[C@@H](C(=O)O)[C@@H](OC(=O)c1cccc(O)c1)C2 (some centres undefined)
[1]
  relative binding affinity (RBA): 32

## C[N+]1([O-])[C@@H]2CC[C@H]1C[C@@H](OC(=O)C(CO)c1ccccc1)C2 (some centres undefined)
[1]
  relative binding affinity (RBA): 90000

## COC(=O)[C@H]1[C@@H](OC(=O)c2ccccc2)C[C@@H]2CC[C@H]1N2C [COCAINE]
[2]
  relative binding affinity (RBA): 1
[3]
  Kd: 4.4 nM
[4]
  Ki: 3.5 nM
[5]
  relative binding affinity (RBA): 1

## CN1C2CCC1[C@@H](C(=O)O)[C@@H](OC(=O)c1ccccc1)C2 (some centres undefined)
[6]
  relative binding affinity (RBA): 12
[1]
  relative binding affinity (RBA): 9.8
[7]
  Ki: 43 nM

## COC(=O)[C@@H]1C2CCC(C[C@@H]1O)N2C (some centres undefined)
[6]
  relative binding affinity (RBA): 1500
[1]
  relative binding affinity (RBA): 2500
[7]
  Ki: 5200 nM

## CNC(=O)[C@@H]1C2CCC(C[C@@H]1OC(=O)c1ccccc1)N2C (some centres undefined)
[1]
  relative binding affinity (RBA): 29

## COC(=O)[C@H]1C2CCC(C[C@@H]1OC(=O)c1ccccc1)N2 (stereo in doubt)
[1]
  relative binding affinity (RBA): 1800

## COC(=O)[C@@H]1C2CCC(C[C@@H]1c1ccc(Cl)c(Cl)c1)N2C (some centres undefined)
[1]
  relative binding affinity (RBA): 8.5

## CN(C)C(=O)[C@@H]1C2CCC(C[C@@H]1OC(=O)c1ccccc1)N2C (some centres undefined)
[1]
  relative binding affinity (RBA): 7.4

## CN1C2CCC1[C@@H](C(=O)O)[C@@H](OC(=O)c1ccc(O)cc1)C2 (some centres undefined)
[1]
  relative binding affinity (RBA): 36

## CON(C)C(=O)[C@@H]1C2CCC(C[C@@H]1OC(=O)c1ccccc1)N2C (some centres undefined)
[1]
  relative binding affinity (RBA): 21

## CN1C2CCC1CC(O)C2 (centres undefined)
[1]
  relative binding affinity (RBA): 91000

## CCCOC(=O)[C@@H]1C2CCC(C[C@@H]1OC(=O)c1ccccc1)N2C (some centres undefined)
[1]
  relative binding affinity (RBA): 0.23

## CN1C2CCC1[C@@H](C(=O)Oc1ccccc1)[C@@H](c1ccc(Cl)cc1)C2 (some centres undefined)
[1]
  relative binding affinity (RBA): 1.7

## C[N+]1([O-])C2CC(OC(=O)[C@H](CO)c3ccccc3)CC1C1OC12 (some centres undefined)
[1]
  relative binding affinity (RBA): 130000

## COC(=O)[C@@H]1C2CC[C@H](C[C@@H]1c1ccccc1)N2C
[1]
  relative binding affinity (RBA): 29

## CCOC(=O)[C@@H]1C2C(C)CC(C[C@@H]1OC(=O)c1ccccc1)N2C (some centres undefined)
[1]
  relative binding affinity (RBA): 0.21

## O=C(O[C@H]1CC2CCC(N2)[C@H]1C(=O)O)c1ccccc1 (some centres undefined)
[1]
  relative binding affinity (RBA): 120

## COC(=O)C1C2CCC(C[C@@H]1c1ccc(C)cc1)N2C (single isomer, unassigned)
[1]
  relative binding affinity (RBA): 14

## COC(=O)[C@H]1[C@@H](c2ccc(F)cc2)C[C@H]2CC[C@H]1N2C
[1]
  relative binding affinity (RBA): 19

## CN1C2CCC1[C@@H](C(=O)O)[C@@H](O)C2 (some centres undefined)
[6]
  relative binding affinity (RBA): 28000
[1]
  relative binding affinity (RBA): 28000
[7]
  Ki: 95000 nM

## C[N+]1(C)[C@@H]2C[C@@H](OC(=O)[C@H](CO)c3ccccc3)C[C@H]1[C@@H]1O[C@@H]12
[1]
  relative binding affinity (RBA): 5900

## CN1[C@@H]2C[C@@H](OC(=O)[C@H](CO)c3ccccc3)C[C@H]1[C@@H]1O[C@H]12
[1]
  relative binding affinity (RBA): 49000

## COC(=O)[C@@H]1C2CCC(C[C@@H]1c1ccc(I)cc1)N2C (some centres undefined)
[1]
  relative binding affinity (RBA): 4.5

## COC(=O)C1C2CC[C@H](C[C@@H]1c1ccc(Cl)cc1)N2C (some centres undefined)
[1]
  relative binding affinity (RBA): 9.3

## COC(=O)[C@@H]1C2CCC(C[C@@H]1OC(=O)c1ccccc1)N2 (some centres undefined)
[1]
  relative binding affinity (RBA): 4.3

## CCOC(=O)[C@@H]1C2CCC(C[C@@H]1OC(=O)c1ccccc1)N2C (some centres undefined) [COCAETHYLENE]
[6]
  relative binding affinity (RBA): 0.97
[1]
  relative binding affinity (RBA): 0.74
[7]
  Ki: 3.4 nM
